Data reported in ChEMBL document CHEMBL1275263, “Synthesis and evaluation of stilbene derivatives as a potential imaging agent of amyloid plaques” (Bioorg Med Chem, 2010).

What was measured:
[1] = Binding affinity to amyloid beta (1 to 40)
Outline: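 Aβ40 peptide in PBS (pH 7.4), brought to 200 final and shaken gently at 37 °C for 48 h to form fibrils, which were confirmed by ThT assay. Dye fluorescence was measured with the fibrils in PBS, with excitation and emission maxima determined by spectral scans. KD came from nonlinear regression fitting a one-site binding model, from 5 replicate experiments (N = 5).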

[2] = Binding to amyloid beta (1 to 40) fibrils assessed as fold increase in compound fluorescence at 30 uM by fluorescence assay relative to control

Kd [1] | Ratio [2] | Structure (SMILES)
1.13 µM | 25.8 | CNc1ccc(/C=C/c2ccc(Br)cc2)cc1
1.84 µM | 15.7 | CN(CCO)c1ccc(/C=C/c2ccc(Br)cc2)cc1
2.3 µM |  | Cc1ccc2c(c1)sc(-c1ccc(N(C)C)cc1)[n+]2C [THIOFLAVIN T]
17.9 µM | 9.3 | CNc1ccc(/C=C/c2cccc(OC)c2)cc1
2.89 µM | 8.91 | CN(CCO)c1ccc(/C=C/c2cccc(Br)c2)cc1
0.3 µM |  | CNc1ccc(-c2nc3ccccc3s2)cc1
